Test system: U2OS
Test: Multiplex assay against U2OS
Format: toxicity, cell-based
Conditions: human
In short: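 At seeding, live cells were stained with Hoechst33342, BioTracker Green Microtubule Cytoskeleton Dye, MitoTracker Red and Annexin V Alexa Fluor 680. After compound addition they were imaged on a CQ1 microscope at 37°C and 5% CO2, and CellPathfinder machine-learning gating sorted them into Hoechst high-intensity objects or normal cells, with normal cells further split into healthy, pyknosed or fragmented nuclei and pyknosed cells into mitotic or apoptotic. Tubulin, mitochondrial-mass and membrane-permeability phenotypes are given as per cents of cells with healthy nuclei.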

[1] = 12 h, 1 µM, compound concentration 1 uM, replicate 1
[2] = 12 h, 1 µM, compound concentration 1 uM, replicate 2
[3] = 12 h, 10 µM, compound concentration 10 uM, replicate 1
[4] = 12 h, 10 µM, compound concentration 10 uM, replicate 2
[5] = 24 h, 1 µM, compound concentration 1 uM, replicate 1
[6] = 24 h, 1 µM, compound concentration 1 uM, replicate 2
[7] = 24 h, 10 µM, compound concentration 10 uM, replicate 1
[8] = 24 h, 10 µM, compound concentration 10 uM, replicate 2
[9] = 48 h, 1 µM, compound concentration 1 uM, replicate 1
[10] = 48 h, 1 µM, compound concentration 1 uM, replicate 2
[11] = 48 h, 10 µM, compound concentration 10 uM, replicate 1
[12] = 48 h, 10 µM, compound concentration 10 uM, replicate 2

CN1CCC(=C2c3ccccc3CC(=O)c3sccc32)CC1.O=C(O)/C=C/C(=O)O [KETOTIFEN FUMARATE]
Population Apoptotic (%) [1]: 63% | Population Fragmented Nuclei (%) [1]: 10% | Population Healthy Nuclei (%) [1]: 75% | Population Hoechst High Intensity Objects (%) [1]: 5% | Population Membrane Permeable-Phenotype (%) [1]: 15% | Population Mitochondria Different-Phenotype (%) [1]: 19% | Population Mitotic Cells (%) [1]: 36% | Population Normal (%) [1]: 94% | Population Pyknosed Nuclei (%) [1]: 13% | Population Tubulin-Different-Phenotype (%) [1]: 19% | Total Cell Count [1]: 178 | Population Apoptotic (%) [2]: 75% | Population Fragmented Nuclei (%) [2]: 6% | Population Healthy Nuclei (%) [2]: 87% | Population Membrane Permeable-Phenotype (%) [2]: 10% | Population Mitochondria Different-Phenotype (%) [2]: 12% | Population Mitotic Cells (%) [2]: 25% | Population Pyknosed Nuclei (%) [2]: 6% | Population Tubulin-Different-Phenotype (%) [2]: 9% | Total Cell Count [2]: 56 | Population Apoptotic (%) [3]: 52% | Population Fragmented Nuclei (%) [3]: 15% | Population Healthy Nuclei (%) [3]: 62% | Population Hoechst High Intensity Objects (%) [3]: 5% | Population Membrane Permeable-Phenotype (%) [3]: 15% | Population Mitochondria Different-Phenotype (%) [3]: 90% | Population Mitotic Cells (%) [3]: 48% | Population Normal (%) [3]: 94% | Population Pyknosed Nuclei (%) [3]: 21% | Population Tubulin-Different-Phenotype (%) [3]: 97% | Total Cell Count [3]: 167 | Population Apoptotic (%) [4]: 33% | Population Fragmented Nuclei (%) [4]: 2% | Population Healthy Nuclei (%) [4]: 75% | Population Hoechst High Intensity Objects (%) [4]: 1% | Population Mitotic Cells (%) [4]: 66% | Population Normal (%) [4]: 98% | Population Pyknosed Nuclei (%) [4]: 22% | Population Tubulin-Different-Phenotype (%) [4]: 95% | Total Cell Count [4]: 67 | Population Apoptotic (%) [5]: 48% | Population Healthy Nuclei (%) [5]: 77% | Population Hoechst High Intensity Objects (%) [5]: 5% | Population Membrane Permeable-Phenotype (%) [5]: 8% | Population Mitochondria Different-Phenotype (%) [5]: 16% | Population Mitotic Cells (%) [5]: 52% | Population Normal (%) [5]: 94% | Population Pyknosed Nuclei (%) [5]: 14% | Population Tubulin-Different-Phenotype (%) [5]: 11% | Total Cell Count [5]: 180 | Population Apoptotic (%) [6]: 100% | Population Fragmented Nuclei (%) [6]: 8% | Population Healthy Nuclei (%) [6]: 86% | Population Hoechst High Intensity Objects (%) [6]: 7% | Population Membrane Permeable-Phenotype (%) [6]: 9% | Population Mitochondria Different-Phenotype (%) [6]: 10% | Population Mitotic Cells (%) [6]: 0% | Population Normal (%) [6]: 92% | Population Pyknosed Nuclei (%) [6]: 5% | Population Tubulin-Different-Phenotype (%) [6]: 4% | Total Cell Count [6]: 64 | Population Apoptotic (%) [7]: 62% | Population Fragmented Nuclei (%) [7]: 14% | Population Healthy Nuclei (%) [7]: 59% | Population Hoechst High Intensity Objects (%) [7]: 6% | Population Membrane Permeable-Phenotype (%) [7]: 5% | Population Mitochondria Different-Phenotype (%) [7]: 96% | Population Mitotic Cells (%) [7]: 37% | Population Normal (%) [7]: 93% | Population Pyknosed Nuclei (%) [7]: 25% | Population Tubulin-Different-Phenotype (%) [7]: 85% | Total Cell Count [7]: 186 | Population Apoptotic (%) [8]: 59% | Population Fragmented Nuclei (%) [8]: 6% | Population Healthy Nuclei (%) [8]: 66% | Population Hoechst High Intensity Objects (%) [8]: 2% | Population Membrane Permeable-Phenotype (%) [8]: 22% | Population Mitochondria Different-Phenotype (%) [8]: 98% | Population Mitotic Cells (%) [8]: 40% | Population Normal (%) [8]: 97% | Population Pyknosed Nuclei (%) [8]: 27% | Population Tubulin-Different-Phenotype (%) [8]: 88% | Total Cell Count [8]: 80 | Population Apoptotic (%) [9]: 40% | Population Fragmented Nuclei (%) [9]: 4% | Population Healthy Nuclei (%) [9]: 86% | Population Hoechst High Intensity Objects (%) [9]: 4% | Population Membrane Permeable-Phenotype (%) [9]: 5% | Population Mitochondria Different-Phenotype (%) [9]: 13% | Population Mitotic Cells (%) [9]: 59% | Population Normal (%) [9]: 95% | Population Pyknosed Nuclei (%) [9]: 8% | Population Tubulin-Different-Phenotype (%) [9]: 11% | Total Cell Count [9]: 182 | Population Apoptotic (%) [10]: 28% | Population Fragmented Nuclei (%) [10]: 8% | Population Healthy Nuclei (%) [10]: 80% | Population Hoechst High Intensity Objects (%) [10]: 2% | Population Membrane Permeable-Phenotype (%) [10]: 4% | Population Mitochondria Different-Phenotype (%) [10]: 9% | Population Mitotic Cells (%) [10]: 71% | Population Normal (%) [10]: 97% | Population Pyknosed Nuclei (%) [10]: 11% | Population Tubulin-Different-Phenotype (%) [10]: 7% | Total Cell Count [10]: 63 | Population Apoptotic (%) [11]: 66% | Population Fragmented Nuclei (%) [11]: 12% | Population Healthy Nuclei (%) [11]: 60% | Population Membrane Permeable-Phenotype (%) [11]: 9% | Population Mitochondria Different-Phenotype (%) [11]: 70% | Population Mitotic Cells (%) [11]: 33% | Population Pyknosed Nuclei (%) [11]: 27% | Population Tubulin-Different-Phenotype (%) [11]: 72% | Total Cell Count [11]: 263 | Population Apoptotic (%) [12]: 57% | Population Fragmented Nuclei (%) [12]: 7% | Population Healthy Nuclei (%) [12]: 63% | Population Hoechst High Intensity Objects (%) [12]: 7% | Population Membrane Permeable-Phenotype (%) [12]: 16% | Population Mitochondria Different-Phenotype (%) [12]: 75% | Population Mitotic Cells (%) [12]: 42% | Population Normal (%) [12]: 92% | Population Pyknosed Nuclei (%) [12]: 29% | Population Tubulin-Different-Phenotype (%) [12]: 78% | Total Cell Count [12]: 130

COc1ccc(-c2ccc3c(N4CCOCC4)nc(N4C[C@@H](C)O[C@@H](C)C4)nc3n2)cc1CO [Ku-0063794]
Population Apoptotic (%) [1]: 36% | Population Fragmented Nuclei (%) [1]: 7% | Population Healthy Nuclei (%) [1]: 87% | Population Hoechst High Intensity Objects (%) [1]: 0% | Population Membrane Permeable-Phenotype (%) [1]: 8% | Population Mitochondria Different-Phenotype (%) [1]: 19% | Population Mitotic Cells (%) [1]: 63% | Population Normal (%) [1]: 99% | Population Pyknosed Nuclei (%) [1]: 5% | Population Tubulin-Different-Phenotype (%) [1]: 22% | Total Cell Count [1]: 158 | Population Apoptotic (%) [2]: 62% | Population Fragmented Nuclei (%) [2]: 11% | Population Healthy Nuclei (%) [2]: 83% | Population Hoechst High Intensity Objects (%) [2]: 7% | Population Membrane Permeable-Phenotype (%) [2]: 4% | Population Mitochondria Different-Phenotype (%) [2]: 20% | Population Mitotic Cells (%) [2]: 37% | Population Normal (%) [2]: 92% | Population Tubulin-Different-Phenotype (%) [2]: 30% | Total Cell Count [2]: 91 | Population Apoptotic (%) [3]: 69% | Population Fragmented Nuclei (%) [3]: 34% | Population Healthy Nuclei (%) [3]: 61% | Population Hoechst High Intensity Objects (%) [3]: 31% | Population Membrane Permeable-Phenotype (%) [3]: 20% | Population Mitochondria Different-Phenotype (%) [3]: 6% | Population Mitotic Cells (%) [3]: 30% | Population Normal (%) [3]: 68% | Population Pyknosed Nuclei (%) [3]: 4% | Population Tubulin-Different-Phenotype (%) [3]: 11% | Total Cell Count [3]: 221 | Population Apoptotic (%) [4]: 33% | Population Fragmented Nuclei (%) [4]: 37% | Population Healthy Nuclei (%) [4]: 57% | Population Hoechst High Intensity Objects (%) [4]: 37% | Population Membrane Permeable-Phenotype (%) [4]: 8% | Population Mitochondria Different-Phenotype (%) [4]: 11% | Population Mitotic Cells (%) [4]: 66% | Population Normal (%) [4]: 62% | Total Cell Count [4]: 164 | Population Apoptotic (%) [5]: 46% | Population Fragmented Nuclei (%) [5]: 7% | Population Healthy Nuclei (%) [5]: 88% | Population Hoechst High Intensity Objects (%) [5]: 0% | Population Membrane Permeable-Phenotype (%) [5]: 6% | Population Mitochondria Different-Phenotype (%) [5]: 19% | Population Mitotic Cells (%) [5]: 53% | Population Normal (%) [5]: 99% | Population Pyknosed Nuclei (%) [5]: 4% | Population Tubulin-Different-Phenotype (%) [5]: 22% | Total Cell Count [5]: 173 | Population Apoptotic (%) [6]: 16% | Population Fragmented Nuclei (%) [6]: 10% | Population Healthy Nuclei (%) [6]: 86% | Population Hoechst High Intensity Objects (%) [6]: 7% | Population Membrane Permeable-Phenotype (%) [6]: 7% | Population Mitochondria Different-Phenotype (%) [6]: 34% | Population Mitotic Cells (%) [6]: 83% | Population Normal (%) [6]: 92% | Population Pyknosed Nuclei (%) [6]: 3% | Population Tubulin-Different-Phenotype (%) [6]: 31% | Total Cell Count [6]: 93 | Population Apoptotic (%) [7]: 60% | Population Fragmented Nuclei (%) [7]: 31% | Population Healthy Nuclei (%) [7]: 63% | Population Hoechst High Intensity Objects (%) [7]: 35% | Population Membrane Permeable-Phenotype (%) [7]: 15% | Population Mitochondria Different-Phenotype (%) [7]: 4% | Population Mitotic Cells (%) [7]: 40% | Population Normal (%) [7]: 64% | Population Pyknosed Nuclei (%) [7]: 4% | Population Tubulin-Different-Phenotype (%) [7]: 9% | Total Cell Count [7]: 298 | Population Apoptotic (%) [8]: 31% | Population Fragmented Nuclei (%) [8]: 39% | Population Healthy Nuclei (%) [8]: 53% | Population Hoechst High Intensity Objects (%) [8]: 38% | Population Membrane Permeable-Phenotype (%) [8]: 7% | Population Mitochondria Different-Phenotype (%) [8]: 9% | Population Mitotic Cells (%) [8]: 68% | Population Normal (%) [8]: 61% | Population Pyknosed Nuclei (%) [8]: 6% | Population Tubulin-Different-Phenotype (%) [8]: 7% | Total Cell Count [8]: 197
